Reference: ChEMBL document CHEMBL4364270, “Structure-activity relationship studies on Bax activator SMBA1 for the treatment of ER-positive and triple-negative breast cancer” (Eur J Med Chem, 2019)
pIC50: −log10 of the molar value. Calls of active or inactive are those of the source. No cut-off for these calls is given here.

Assays:
MCF7 [1] = assay: Potency index, ratio of IC50 of (E/Z)-2-(2-((2-nitro-9H-fluoren 9-ylidene)methyl)phenoxy)ethan-1-amine to IC50 of compound for antiproliferative activity against ER-positive human MCF7 cells assessed as reduction in cell growth incubated for 48 hrs by MTT assay; type: functional
MCF7 [2] = assay: Induction of apoptosis in ER-positive human MCF7 cells assessed as upregulation of PARP1 cleavage incubated for 48 hrs by Western blot analysis; type: functional, cell-based
Summary of the method: (§1)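 Western blot: cells harvested after treatment, lysates quantified by Bradford (BSA standard), 30 µg protein resolved by SDS-PAGE, transferred to PVDF, blocked in 5% nonfat milk, probed overnight with anti-PARP-1, anti-cleaved PARP-1 or anti-cyclin D1 (1:1,000) and β-actin loading control; ECL visualization.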

MDA-MB-231 [3] = assay: Antitumor activity against triple-negative human MDA-MB-231 cells xenografted in mouse assessed as reduction in tumor growth at 2.5 mg/kg, ip administered once daily for 7 days; type: functional; conditions: MDA-MB-231, ip, 168 h, read-out: GI
Summary of the method: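 Female nude mice (6 weeks) given 2.5×10^6 MDA-MB-231 cells in PBS into third mammary fat pad, randomized into four groups; at 200 mm³ tumor volume dosed i.p. daily for 7 days in 50% DMSO/50% PEG vehicle; tumor volume (0.5×L×W²) and body weight measured daily; one-way ANOVA.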

T47D = assay: Antiproliferative activity against ER-positive human T47D cells assessed as reduction in cell growth at 1 uM incubated for 72 hrs by MTT assay relative to control; type: functional
Summary of the method: (§2)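 MTT viability after 72 h exposure at indicated concentrations; cells seeded at 1×10^3 cells/well (T47D, MDA-MB-468, MCF-10A, MCF-7/ADR) in 96-well plates; quadruplicate wells, independently repeated three times; IC50 as mean ± SE of at least three experiments.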

MCF7 [4] = assay: Induction of apoptosis in ER-positive human MCF7 cells assessed as increase in total Bax protein level at 5 uM incubated upto 48 hrs by Western blot analysis; type: functional, cell-based
Summary of the method: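 Western blot of MCF-7 (and MDA-MB-231 for cytosolic fractions) cells exposed to 5 μM over 0-48 h; 30 µg protein per lane on SDS-PAGE, PVDF transfer, 5% milk block, overnight primary antibodies (total Bax, p-Bax, active Bax 6A7, cytochrome C), ECL detection; cytosolic fraction used for cytochrome c and Bax.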

MCF7 [5] = assay: Antiproliferative activity against adriamycin-resistant human MCF7 cells assessed as reduction in cell growth incubated for 72 hrs by MTT assay; type: functional, cell-based; summary of the method: as §2
MCF7 [6] = assay: Induction of apoptosis in ER-positive human MCF7 cells assessed as appearance of concentrated dense granules at 5 to 10 uM incubated for 24 hrs by Hoechst 33342 staining based fluorescence microscopy; type: functional, cell-based
Summary of the method: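 Cells on coverslips (2.5×10^5/well) treated with DMSO or 5 and 10 μM for 24 h, washed in binding buffer, stained 15 min with FITC-annexin V, ethidium homodimer III and Hoechst 33342, mounted and imaged by fluorescence microscopy (DAPI filter) from center and peripheral regions.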

MCF7 [7] = assay: Inhibition of colony formation in ER-positive human MCF7 cells at 1 uM supplemented with fresh medium containing compound every 72 hrs for 2 weeks by crystal violet staining based assay; type: functional, cell-based
Summary of the method: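 Clonogenic assay: 800 cells per well seeded, treated after 24 h with 1 μM or DMSO vehicle, medium with compound renewed every 72 h for 2 weeks; PBS wash, 0.01% crystal violet 10 min, whole-well density digitally quantified; triplicate, one-way ANOVA, SD error bars.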

MDA-MB-231 [8] = assay: Antiproliferative activity against triple negative human MDA-MB-231 cells assessed as reduction in cell growth incubated for 48 hrs by MTT assay; type: functional, cell-based; conditions: MDA-MB-231, 48 h
Summary of the method: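 MTT viability: MCF-7 and MDA-MB-231 seeded 1×10^4 cells/well, exposed to DMSO or 0.01-100 μM for 48 h; MTT (5 mg/mL in PBS) added 4 h, formazan dissolved in DMSO, OD 550 nm; quadruplicate wells; IC50 fitted for compounds giving >50% inhibition at 10 µM; at least three independent experiments.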

MCF7 [9] = assay: Induction of apoptosis in ER-positive human MCF7 cells assessed as downregulation of cyclin D1 level incubated for 48 hrs by Western blot analysis; type: functional, cell-based; summary of the method: as §1

With `NCCOc1ncccc1C=C1c2ccccc2-c2ccc([N+](=O)[O-])cc21` the “Ratio IC50” value (MCF7 [1]) was 40 - 60, the Activity (MCF7 [2]) was “Dose-dependent effect” and the inhibition in vivo at 2.5 mg/kg (MDA-MB-231 [3]) was 55%. For the same compound, the inhibition at 1 µM (T47D) was greater than 50%, the Activity (MCF7 [4]) was “Active” and the inhibition (MCF7 [5]) was “Dose-dependent effect”. For the same compound, the Activity (MCF7 [6]) was “Active”, the inhibition (MCF7 [7]) was “Active” and the pIC50 (MDA-MB-231 [8]) was 7.15. The Activity (MCF7 [9]) was “Dose-dependent effect”.
